Like-named read-outs stand apart in the source and are kept apart here.
Experiments:
[1] = test system: different types of cancer cell lines; conditions: cited from earlier work
[2] = Circulation kinetics of Cy7-labeled curcumin micelles in mice; type: in vivo, BALB/c mice
Summary of the method: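 Female mice received 9% (w/w) curcumin-loaded Cy7-labelled mPEG-b-p(HPMA-Bz) micelles i.v. (500 mg polymer/kg, 100–200 μL). EDTA blood was drawn submandibularly at 1 min (set as 100% dose), 10 min and 1 h, and by cardiac puncture at 4 and 24 h. Plasma was ACN-extracted (1:4) and assayed for curcumin by C18 RP-HPLC at 425/254 nm. Parameters came from two-compartmental analysis.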

[3] = test system: Mz-ChA-1 cells; test: In vitro cytotoxicity, SRB total protein assay, Mz-ChA-1; type: cell-based, human
Summary of the method: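 Mz-ChA-1 cells in RPMI 1640 with 10% FBS, penicillin/streptomycin and 2 mM L-glutamine at 37 °C, 5% CO2. Seeded at 25 × 10^4 cells/well for slow growth, cultured 24 h. Then 24, 48 or 72 h with free test compound (DMSO, 0.4% v/v final) or micelle-encapsulated test compound in HBS, 0–200 μM; HBS-treated controls. PBS wash, SRB protein stain, absorbance 564 nm, viability versus control. IC50 by sigmoidal variable-slope curve fit.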

[4] = Biodistribution of Cy7-labeled curcumin micelles in mice; type: in vivo, BALB/c mice; conditions: 4 and 24 h post-administration, iv 50 mg curcumin/kg in micelles
[5] = test system: Sk-ChA-1 cells; test: In vitro cytotoxicity, SRB total protein assay, Sk-ChA-1; type: cell-based; conditions: Homo sapiens
Summary of the method: (§1)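 Cells grown in RPMI 1640 with 10% FBS, penicillin/streptomycin and 2 mM L-glutamine at 37 °C, 5% CO2. Seeded at 5 × 10^4 cells/well and cultured 24 h. Then exposed 24, 48 or 72 h to free test compound (DMSO, 0.4% v/v final) or micelle-loaded test compound in HBS, 0–200 μM; HBS controls. After PBS wash, SRB total protein read at 564 nm, normalized to control. IC50 from sigmoidal variable-slope nonlinear regression.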

[6] = test system: Neuro2A cells; test: In vitro cytotoxicity, SRB total protein assay, Neuro2A; type: cell-based, murine
Summary of the method: as §1

[7] = test system: cancer cells (Neuro2A, EGI-1, TFK-1, Mz-ChA-1); test: Association and uptake by flow cytometry and confocal microscopy; type: cell-based; conditions: 20 μM, flow cytometry
Summary of the method: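 5 × 10^5 cells/well, grown 18 h. Medium replaced by nonsupplemented medium containing 20 μM test compound, free (0.4% DMSO final) or micelle-loaded, or Cy5-labelled micelles at 0.3 mg/mL. Incubated 1 or 4 h, rinsed twice with PBS, trypsinized, analysed by flow cytometry. Confocal imaging on coverslips after 0.5, 1 and 4 h at 37 °C, excitation 405/633 nm.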

[8] = test system: EGI-1 cells; test: In vitro cytotoxicity, SRB total protein assay, EGI-1; type: cell-based; conditions: Homo sapiens
Summary of the method: as §1

[9] = test system: TFK-1 cells; test: In vitro cytotoxicity, SRB total protein assay, TFK-1; type: cell-based; conditions: Homo sapiens
Summary of the method: as §1

[10] = cited from earlier work
[11] = female, BALB/c, mouse, plasma, iv, 7.8 mg/kg
[12] = iv, 50 mg curcumin/kg, two-compartmental
[13] = read-out: IC50 after 48 and 72 h

t1/2α relative to that reported for free curcumin ([2]; curcumin after iv curcumin-loaded micelles vs literature free curcumin): ~5 times
AUC(0-inf) [2, 11]: 319 µg·h/mL
clearance [2, 11]: 2.62 mL/min/kg
initial phase t1/2α ([2]; iv, 50 mg curcumin/kg as curcumin-loaded micelles): 6.7 min
V1 [2, 12]: 0.086 L/kg
V2 [2, 12]: 0.344 L/kg
loaded curcumin eliminated during the first hour ([2]; iv, 50 mg/kg curcumin in micelles): 90%
curcumin concentration in the different organs [4]: 0.2–3 μg/g tissue
Structure (SMILES): COc1cc(/C=C/C(=O)CC(=O)/C=C/c2ccc(O)c(OC)c2)ccc1O [free curcumin, curcumin]
IC50 ([1]; read-out: IC50 mean ± SD): 21 ± 17 µM
IC50 ([1]; read-out: IC50 range): 1 to 100 µM
IC50 ([3]; Homo sapiens, 24 h, Mz-ChA-1, 24 h exposure): 48 µM
IC50 ([3]; Homo sapiens, 48 h, Mz-ChA-1, 48 h exposure): 38.4 ± 1.4 µM
IC50 ([3]; Homo sapiens, 72 h, Mz-ChA-1, 72 h exposure): 37.8 ± 1.1 µM
IC50 ([3]; Mz-ChA-1, 24 h exposure): 47.6 ± 1.6 µM
IC50 ([5]; 24 h): 33.9 ± 1.3 µM
IC50 ([5]; 48 h): 21.5 ± 0.4 µM
IC50 ([5]; 72 h): 21.3 ± 0.4 µM
IC50 [5, 13]: ~20 µM
IC50 ([6]; 24 h exposure): 83.8 ± 13.5 µM
IC50 ([6]; Mus musculus, N2a, 24 h, 24 h exposure): 84 µM
IC50 ([6]; Mus musculus, N2a, 48 h, 48 h exposure): 15.6 ± 0.8 µM
IC50 ([6]; Mus musculus, N2a, 72 h, 72 h exposure): 23.3 ± 1.2 µM
time of incubation until intracellular detection [7]: ≤ 1 h
IC50 ([8]; EGI-1, 24 h): 21.7 ± 0.5 µM
IC50 ([8]; EGI-1, 48 h): 18.2 ± 0.3 µM
IC50 ([8]; EGI-1, 72 h): 19.1 ± 0.3 µM
IC50 ([8]; EGI-1, read-out: IC50 after 48 and 72 h): ~20 µM
IC50 ([9]; 24 h): 27.7 ± 0.9 µM
IC50 ([9]; 48 h): 20.1 ± 0.9 µM
IC50 ([9]; 72 h): 17.5 ± 0.5 µM
IC50 [9, 13]: ~20 µM
AUC ([10]; 50 mg/kg in mice, noncompartmental analysis, ref 63 (Gao et al.)): 60.3 µg·h/mL
normalized AUC ([10]; two studies): 1.2 (μg·h/mL)/(mg/kg)

From PMC7927141 (Molecular Pharmaceutics, 2021)
